A selection follows.
Apaf-1 act = activators of human Apaf-1 apoptosome, primary screen, biochemical, DEVD-Rh110 fluorescence, uHTS | AID 489031, 2010 | activity change, negative = activation, % at 20 µM | 330,000 tested, 0.31% active | Apaf-1 apoptosome caspase-3 activation; hits give low values;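 active = activity change at or below -40% at 20 µM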
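Assay system – biochemical Apaf-1 apoptosome reconstitution · Medium – 20 mM HEPES buffer, pH 7.5, containing CHAPS and BSA · Incubation – 30 min preincubation, 50 min reaction, room temperature · Measured by – Caspase-3-released Rh110 fluorescence, 540 nm emission, 480 nm excitation · Read-out – Caspase-3 cleavage activity downstream of Apaf-1 activation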
Rh110 act interf = Rh110 fluorescence interference by putative Apaf-1 activators, confirmation, artefact control for Apaf-1 activator project, biochemical, 20 µM; shares compounds with Apaf-1 act; 980 tested, under 10 active; quenched caspase reaction, Ex480/Em540; fluorescence interference (activity change), % at 20 µM, hits read low;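 active = mean activity change at or below -40% when tested at 20 µM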
Apaf-1 act conf = Apaf-1 activators, single-dose retest, confirmation, biochemical, fluorescence, DEVD-Rh110, 20 µM | shares compounds with Apaf-1 act | reconstituted apoptosome caspase-3 activity; hits give low values | activity change, negative = activation, % at 20 µM | 980 tested, 5% active | AID 504617, 2011;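 active = mean activity change at or below -40%, meaning activation of 40% or more, at 20 µM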
Numbers stand for hits; – = inactive; · = no result given.

SMILES	Apaf-1 act	Rh110 act interf	Apaf-1 act conf
CC1=NN(c2ccc(C)cc2)C(=O)/C1=C\c1ccc(Br)s1	–	·	·
Cc1cn([C@H]2C[C@H](N=[N+]=[N-])[C@@H](CO)O2)c(=O)[nH]c1=O	-43	–	–
Cc1ccc2nc(-c3cccnc3)c(NC3CCCCC3)n2c1	-50	–	–
COC(=O)C1=C(C)N(Cc2ccccc2)C(=NCc2cc(OC)c(OC)c(OC)c2)N[C@H]1c1ccc(Br)cc1	–	·	·
Cc1ccc(C(=O)N/N=C/c2ccc(-c3ccccc3[N+](=O)[O-])o2)cn1	–	·	·
Cc1ccccc1NC(=O)C1CC(Cl)=CCC1C(=O)O (centres undefined)	-111	–	–
COC(=O)C1(C)CCc2cc(OC)ccc2C1=O (centres undefined)	-81	–	–
OC(CN1CCN(c2ccccc2)CC1)c1ccc2c(c1)CCN2 (centres undefined)	-460	–	–
CCOC(=O)N1CCC(NC(=O)CCC(=O)N2CCOc3ccccc32)CC1	-305	–	–
C#CCOCCOCCOCCNc1nc(N2CCN(C(=O)[C@H](Cc3cc4ccccc4[nH]3)n3cc([C@@H](N)C(C)CC)nn3)CC2)nc(N2CCN(C(=O)[C@H](Cc3cc4ccccc4[nH]3)n3cc([C@@H](N)Cc4ccc(O)cc4)nn3)CC2)n1 (some centres undefined)	–	·	·
Cc1ccc(-n2ccnc2SCC(=O)O)c(C)c1	-478	–	–
CC(NC(=O)c1ccco1)C(=O)OCc1cccc(C(F)(F)F)c1 (centres undefined)	-50	–	–
C[C@@H]1CN([C@H](C)CO)C(=O)Cc2cc(NS(=O)(=O)c3ccc(Cl)cc3)ccc2O[C@H]1CN(C)Cc1ccc(C(F)(F)F)cc1	–	·	·
CCn1cc(C(=O)NCCCOC)c(=O)c2cc(S(=O)(=O)N(C)C)ccc21	-303	–	–
N#Cc1ccsc1NC(=O)c1ccc(Cl)c([N+](=O)[O-])c1	–	·	·
CC(=O)Nc1ccc(NC(=O)CC2Nc3cccc4cccc(c34)NC2=O)cc1 (centres undefined)	–	·	·
Cc1cc2cc(CNC(=O)c3ccc(S(=O)(=O)N4CCCCC4)cc3)ccc2n1C	–	·	·
c1ccc2c(-c3ccc(OCCN4CCCCC4)cc3)c(-c3ccsc3)sc2c1	–	·	·
CCN1CCN(c2ccc(NC(=O)CCc3c(C)nc4c(-c5ccccc5)c(C)nn4c3C)cc2)CC1	–	·	·
COc1ccc2cc1Oc1ccc(cc1)C[C@H]1c3c(cc(OC)c4c3Oc3c(ccc5c3[C@H](C2)N(C)CC5)O4)CCN1C	–	·	·
CC1=NN(c2ccccc2)C(=O)/C1=C/c1cccc(C)c1	–	·	·
CCN(CC)CCNC(=O)c1ccc(NC(=O)C2CC(=O)N(CCc3ccc(OC)c(OC)c3)C2)cc1 (centres undefined)	–	·	·
Cc1ccc(C(=O)Nc2ccccn2)cc1S(=O)(=O)N1CCOCC1	–	·	·
O=C(COC(=O)c1ccc([N+](=O)[O-])s1)NNC(=O)c1ccccc1	–	·	·
CCCCCc1cc(=O)oc2c(C(CCN3CCCC(C)C3)c3ccc(OC)cc3)c(OC)cc(OC)c12 (centres undefined)	–	·	·
SMILES	Apaf-1 act	Rh110 act interf	Apaf-1 act conf
COc1ccc(C(C[N+](=O)[O-])c2c(C)[nH]n(-c3ccccc3)c2=O)cc1 (centres undefined)	–	·	·
c1ccc(CC2CCN(c3nc4ccccc4n4nnnc34)CC2)cc1	–	·	·
FC(F)(F)c1cc(CO[C@@H]2CCCN[C@@H]2c2ccccc2)cc(C(F)(F)F)c1	–	·	·
COc1cc(C(=O)N2CCN(c3cccc(C)c3C)CC2)ccc1OCC(=O)N1CCOCC1	–	·	·
CN(C)S(=O)(=O)N1CCCN(S(=O)(=O)N(C)C)CC1	-313	–	–
COc1ccc(C2=Nn3c(nnc3-c3ccccc3F)SC2)cc1OC1CCCC1	–	·	·
CCN(CC)S(=O)(=O)c1ccc(N/N=C(\C)c2ccc3c(c2)OCO3)c([N+](=O)[O-])c1	-41	–	–
CCN1CCN(CCNC(=O)c2cn(C(C)c3ccccc3F)nn2)CC1 (centres undefined)	-78	–	–
O=C(CCN1CCOCC1)N1CCCC(Nc2ccc(F)cc2)C1 (centres undefined)	-56	–	–
C=CCN(CC=C)C(=S)Nc1ccc2nsnc2c1	–	·	·
COc1ccc(-n2c(C)cc(/C=N/Nc3nnc(C)n3N)c2C)cc1	–	·	·
O=c1[nH]c(=O)n(C2CCCCCC2)c(O)c1C=NCc1ccc(F)cc1	–	·	·
c1coc(-c2nnc(-c3ccco3)nn2)c1	–	·	·
O=C(CCNC(=O)c1ccc(Cl)cc1)NCCCN1CCOCC1	–	·	·
Cc1oc2cc(OCC(=O)O)ccc2c(=O)c1Oc1ccccc1	-100	–	–
CCCCCc1cc(=O)oc2c(C(CCN3CCCC(C)C3)c3ccc(N(C)C)cc3)c(OC)cc(OC)c12 (centres undefined)	–	·	·
Cc1ccc(NS(=O)(=O)c2ccc(NC(=O)C3CCCO3)cc2)cc1 (centres undefined)	-52	–	–
O=C1C(=O)N(CCN2CCOCC2)C(c2ccccc2)/C1=C(\O)c1ccc2c(c1)OCCO2 (centres undefined)	–	·	·
O=C(O)CCCNc1cc(N2CCN(C(=O)c3ccco3)CC2)c2noc3c2c1C(=O)c1ccccc1-3	–	·	·
Nc1nc(SCC(=O)Nc2cc(-c3ccccc3)nn2-c2ccccc2)n[nH]1	-41	–	–
COc1cccc2sc(N(CCN(C)C)C(=O)c3ccc4c(c3)CCCC4)nc12	–	·	·
COc1ccc(CCn2c(N)c(C(=O)NCc3ccco3)c3nc4ccccc4nc32)cc1OC	–	·	·
Cc1cc(C)n2nc(C(=O)N3CCCC(CNS(=O)(=O)c4cccs4)C3)cc2n1 (centres undefined)	-394	–	–
C#CCOc1ccc(/C=C2/C(=O)N(c3cccc(C(=O)O)c3)N=C2C)cc1OC	–	·	·
S=C(NCc1ccc2c(c1)OCO2)Nc1ccc2nsnc2c1	–	·	·
SMILES	Apaf-1 act	Rh110 act interf	Apaf-1 act conf
Cc1noc(NS(=O)(=O)c2ccc(N/C=C\C(=O)c3ccc(F)cc3)cc2)c1C	-111	–	–
CCOC(=O)N1CCN(C2=C(NS(=O)(=O)c3ccccc3)C(=O)c3ccccc3C2=O)CC1	–	·	·
CN1CCN(c2ccc(NC(=O)c3ccc(-c4ccc(Cl)cc4)o3)cc2)CC1	–	·	·
CNC[C@H]1Oc2ccc(NC(=O)Nc3ccc(OC)cc3)cc2C(=O)N([C@@H](C)CO)C[C@H]1C	–	·	·
CCN1CCN(Cc2ccc(NC(=O)c3ccc(C)c(NC(=O)c4cc(-c5ccc(Br)cc5)n[nH]4)c3)cc2C(F)(F)F)CC1	–	·	·
Cc1ccccc1NC1=C/C(=N\S(=O)(=O)c2cccs2)c2ccccc2C1=O	–	·	·
COc1ccc(CCNC(=O)CSc2nnc(C(C)N(C)C)n2Cc2ccccc2)cc1OC (centres undefined)	-60	–	–
CCN(CC)CCN(C(=O)c1ccc2c(c1)CCCC2)c1nc2cc(OC)c(OC)cc2s1	–	·	·
CCC(=O)Nc1c(S(=O)(=O)c2ccc(C)cc2)c2nc3ccccc3nc2n1C(C)c1ccccc1 (centres undefined)	–	·	·
CCO/C=C1/C(=O)N(C)C(=O)c2cc(OC)ccc21	–	·	·
C=CCN(CC=C)Cc1c(O)ccc2c1oc(=O)c1ccccc12	–	·	·
O=C(N/N=C/c1ccc(OC(=O)c2ccccc2)cc1)c1ccc(CN2CCOCC2)cc1	-68	–	–
CC1(OC(=O)c2ccc(Cl)nc2)C(=O)C=C2C=C3CCCN3C=C2C1=O (centres undefined)	–	·	·
